Values after ≈ are worked out from the molar mass of the structure shown. Values joined by “and” are separate entries in the source; they are usually repeats but may differ in a detail not shown here. Equal values may be shown once.
Key:
[1] = system: Klebsiella pneumoniae; assay: In vitro inhibition of growth of Klebsiella pneumoniae (PC-1602); type: functional
Procedure, shortened: (§1)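 Agar dilution using serial 2-fold dilutions in Mueller-Hinton agar, with plate concentrations 0.006 to 100 μg/mL. Inoculum approx. 10^6 cfu/mL. Plates incubated at 37 °C for 18 h. MIC taken as the lowest concentration preventing visible bacterial growth.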

[2] = system: Bacillus subtilis; assay: In vitro inhibition of growth of Bacillus subtilis (ATCC 6633); type: functional; procedure, shortened: as §1
[3] = system: Mus musculus; assay: (§2) Inhibition of growth of Escherichia coli (KC-14) upon oral administration in mice(95%CL); type: functional
Procedure, shortened: (§3)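 Male ddY mice (20 ± 2 g, groups of 10) infected intraperitoneally with 0.5 mL of E. coli KC-14 dilution at 10 or 100 times the 50% lethal dose. Compounds suspended in 0.5% sodium (carboxymethyl)cellulose and given orally 1 h postinfection. Survival scored after 1 week. ED50 derived with 95% confidence limits.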

[4] = system: Proteus vulgaris; assay: In vitro inhibition of growth of Proteus vulgaris(OX-19); type: functional; procedure, shortened: as §1
[5] = system: Escherichia coli; assay: In vitro Inhibition of growth of Escherichia coli(KC-14); type: functional; procedure, shortened: as §1
[6] = system: Staphylococcus aureus; assay: Inhibition of growth of Staphylococcus aureus (FDA207PJC-1) after incubation at 37 degree Centigrade; type: functional; procedure, shortened: as §1
[7] = system: Serratia marcescens; assay: In vitro inhibition of growth of Serratia marcescens (IAM1184); type: functional; procedure, shortened: as §1
[8] = system: Pseudomonas aeruginosa; assay: In vitro inhibition of growth of Pseudomonas aeruginosa(E-2); type: functional; procedure, shortened: as §1
[9] = system: Mus musculus; assay: (§4) Inhibition of growth of Escherichia coli (KC-14) upon oral administration in mice; type: functional
Procedure, shortened: (§5)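 Groups of 10 male ddY mice (20 ± 2 g) were inoculated intraperitoneally with 0.5 mL of E. coli KC-14 at 10 or 100 times the 50% lethal dose. Compounds, suspended in 0.5% sodium (carboxymethyl)cellulose, were given orally 1 h postinfection. Survival was scored after 1 week. ED50 is reported with 95% confidence limits.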

[10] = system: Escherichia coli; assay: as §2; type: functional; procedure, shortened: as §3
[11] = Area under the curve in concentration/ time; type: ADME
Procedure, shortened: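 Mice dosed orally at 50 mg/kg (formyl prodrug at a dose equivalent to 50 mg/kg of parent acid), suspended in 0.5% sodium (carboxymethyl)cellulose. Mice killed by bleeding at 0.5, 1.0, 2.0 and 4.0 h. Blood centrifuged and serum drug levels measured by HPLC. AUC from the serum concentration–time curve, in μg/mL per hour.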

[12] = system: Escherichia coli; assay: as §4; type: functional; procedure, shortened: as §5
[13] = system: Mus musculus; assay: Serum levels in Mice 0.5 hr after Oral administration of 50 mg/kg; nd= Not detected; type: functional, organism-based; design: dose 50 mg/kg
Procedure, shortened: (§6)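 Mice dosed orally at 50 mg/kg, suspended in 0.5% sodium (carboxymethyl)cellulose; prodrugs given at a dose equivalent to 50 mg/kg of parent acid. Mice killed by bleeding at 0.5, 1.0, 2.0 and 4.0 h, and serum obtained by centrifugation. Serum analysed by HPLC, eluting with 5% AcOH/MeOH (70/30). Values given with standard deviation.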

[14] = system: Mus musculus; assay: Serum levels in Mice 2 hr after Oral administration of 50 mg/kg; nd= Not detected; type: functional, organism-based; design: dose 50 mg/kg; procedure, shortened: as §6
[15] = system: Mus musculus; assay: Serum levels in Mice 1 hr after Oral administration of 50 mg/kg; nd= Not detected; type: functional, organism-based; design: dose 50 mg/kg; procedure, shortened: as §6
[16] = system: Mus musculus; assay: Serum levels in Mice 4 hr after Oral administration of 50 mg/kg; nd= Not detected; type: functional, organism-based; design: dose 50 mg/kg; procedure, shortened: as §6
[17] = Klebsiella pneumoniae, read-out: MIC
[18] = Staphylococcus aureus, read-out: MIC
[19] = Proteus vulgaris, read-out: MIC

SMILES	MIC [1, 17] [µg/mL]	MIC [2] [µg/mL]	ED50 [3] [mg/kg]	MIC [4] [µg/mL]	MIC [5] [µg/mL]	MIC [6, 18] [µg/mL]	MIC [7] [µg/mL]	MIC [8] [µg/mL]	MIC [4, 19] [µg/mL]	ED50 [9] [mg/kg]	ED50 [10] [mg/kg]	AUC [11]	MIC [1] [µg/mL]	ED50 [12] [mg/kg]	ED50 ([12]; Escherichia coli, po) [mg/kg]	MIC [6] [µg/mL]	Serum level [13]	Serum level [14]	Serum level [15]	Serum level [16]
CCn1cc(C=O)c(=O)c2cc(F)c(N3CCN(C)CC3)cc21	1.56 (≈ 4.92 µM)	3.13 (≈ 9.86 µM)	0.84	1.56 (≈ 4.92 µM)	6.25 (≈ 19.7 µM)	12.5 (≈ 39.4 µM)	12.5 (≈ 39.4 µM)	< 25	–	–	–	–	–	–	–	–	–	–	–	–
O=Cc1cn(C2CC2)c2cc(N3CCNCC3)c(F)cc2c1=O	12.5 (≈ 39.6 µM)	6.25 (≈ 19.8 µM)	–	–	3.13 (≈ 9.93 µM)	25 (≈ 79.3 µM)	12.5 (≈ 39.6 µM)	50 (≈ 159 µM)	3.13 (≈ 9.93 µM)	0.49	–	–	–	–	–	–	–	–	–	–
CCn1cc(C(=O)O)c(=O)c2cc(F)c(N3CCNCC3)cc21 [NORFLOXACIN]	0.05 (≈ 0.157 µM)	0.2 (≈ 0.626 µM)	–	–	0.1 (≈ 0.313 µM)	0.2 (≈ 0.626 µM)	0.2 (≈ 0.626 µM)	0.78 (≈ 2.44 µM)	0.05 (≈ 0.157 µM)	–	7.68	0.98 µg/mL/h and 1.77 µg/mL/h	–	–	–	–	–	–	–	–
CCn1cc(C(=O)O)c(=O)c2cc(F)c(N3CCN(C)CC3)cc21 [PEFLOXACIN]	0.05 (≈ 0.15 µM)	–	–	0.05 (≈ 0.15 µM)	–	0.39 (≈ 1.17 µM)	–	–	0.05 (≈ 0.15 µM)	–	–	–	0.05 (≈ 0.15 µM)	1.67	1.67	0.39 (≈ 1.17 µM)	–	–	–	–
CCn1cc(C=O)c(=O)c2cc(F)c(N3CCNCC3)cc21	3.12 (≈ 10.3 µM)	12.5 (≈ 41.2 µM)	–	–	12.5 (≈ 41.2 µM)	< 100	< 100	< 100	6.25 (≈ 20.6 µM)	2.53	–	–	–	–	–	–	Not detected	Not detected	Not detected	Not detected
